Laboratory results as given in ChEMBL document CHEMBL3611971, “Multifunctional novel Diallyl disulfide (DADS) derivatives with β-amyloid-reducing, cholinergic, antioxidant and metal chelating properties for the treatment of Alzheimer's disease” (Bioorg Med Chem, 2015).

Tests used:
Acetylcholinesterase = Acetylcholinesterase (Electrophorus electricus, UniProt O42275); assay: Inhibition of electric eel AChE using DTNB as substrate incubated for 5 mins prior to substrate addition measured after 2 mins by Ellman's method
[1] = target: Amyloid-beta precursor protein (Homo sapiens) (UniProt P05067); conditions: at 25 µM
Cholinesterase = Cholinesterase (Equus caballus, UniProt P81908); assay: Inhibition of equine serum BuChE using DTNB as substrate incubated for 5 mins prior to substrate addition measured after 2 mins by Ellman's method
[2] = Metal chelating activity of the compound assessed as reduction of Cu2+-amyloid beta (1 to 42)-complex induced H2O2 production from ascorbate at 800 nM after 30 mins by HRP/Amplex Red assay relative to control; assay type: physicochemical; design: scale not given: the % may be the effect or the level left; conditions: 0.5 h, 0.8 µM
How it was run: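 Per well, in phosphate buffer (100 μL): CuCl2 400 nM, Aβ 200 nM, chelator 800 nM (1% v/v DMSO) and sodium ascorbate 10 mM, held 30 min at room temperature. Working solution with Amplex Red and HRP then added for another 30 min at room temperature. Fluorescence ex/em 530/590 nm. At least three measurements.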

[3] = Metal chelating activity of the compound assessed as formation of Fe2+-compound complex at 50 uM after 30 mins by UV-vis spectrometry; assay type: physicochemical; conditions: 0.5 h
How it was run: (§1)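 UV absorption scan from 200 to 600 nm of compound in methanol, alone or with CuCl2 or FeSO4. Read after 30 min at room temperature, with compound and metal each at 50 μM final.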

[4] = Cytotoxicity against HEK293 cells assessed as cell viability at 10 uM after 48 hrs by MTT assay relative to control; assay type: cell-based; conditions: human, read-out: Activity
How it was run: (§2)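 HEK 293 cells grown in DMEM with 10% FBS and 1% penicillin–streptomycin at 37 °C, 5% CO2. Seeded at 5000 cells/well and cultured 24 h, then exposed 48 h to compound (DMSO stock diluted in complete medium; 0.1–100 μM final), in triplicate. MTT added for 4 h, formazan dissolved in DMSO, absorbance read at 570 nm against 630 nm reference. Mean ± SEM of 3 independent experiments.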

[5] = Cytotoxicity against HEK293 cells assessed as cell viability at 1 uM after 48 hrs by MTT assay relative to control; assay type: cell-based; conditions: human, read-out: Activity; how it was run: as §2
[6] = Cytotoxicity against HEK293 cells assessed as cell viability at 0.1 uM after 48 hrs by MTT assay relative to control; assay type: cell-based; conditions: human, read-out: Activity; how it was run: as §2
[7] = Cytotoxicity against HEK293 cells assessed as cell viability at 100 uM after 48 hrs by MTT assay relative to control; assay type: cell-based; conditions: human, read-out: Activity; how it was run: as §2
[8] = Cytotoxicity against HEK293 cells assessed as cell viability at 25 uM after 48 hrs by MTT assay relative to control; assay type: cell-based; conditions: human, read-out: Activity; how it was run: as §2
[9] = Metal chelating activity of the compound assessed as reduction of Cu2+-induced amyloid beta (1 to 42) (unknown origin) aggregation at 50 uM after 24 hrs by transmission electron microscopic analysis; assay type: physicochemical
How it was run: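 Aβ1–42 diluted in 20 mM phosphate buffer (pH 7.4) at 4 °C. Preincubated 2 min with Cu2+ (Aβ and Cu2+ each 25 μM final), then incubated 24 h at 37 °C with or without compound at 50 μM. Samples placed on carbon-coated grids for 2 min at room temperature, stained 2 min with 1% uranyl acetate, and imaged by TEM.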

[10] = Cytotoxicity against HEK293 cells assessed as cell viability at 50 uM after 48 hrs by MTT assay relative to control; assay type: cell-based; conditions: human, read-out: Activity; how it was run: as §2
[11] = Metal chelating activity of the compound assessed as reduction of Cu2+-induced amyloid beta (1 to 42) (unknown origin) aggregation at 50 uM after 24 hrs by thioflavin-T-based fluorescence assay relative to control; assay type: physicochemical
How it was run: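 Aβ1–42 was HFIP-treated, dried, and held as DMSO stock. Diluted in […] (pH 6.6) with […]; 25 μM peptide incubated with or without 25 μM Cu2+ and 50 μM compound, 37 °C, 24 h.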

HEK293 = assay: Cytotoxicity against HEK293 cells assessed as cell viability at 0.1 to 100 uM after 48 hrs by MTT assay relative to control; assay type: cell-based; conditions: human, hek293, 48 h; how it was run: as §2
[12] = Metal chelating activity of the compound assessed as formation of Cu2+-compound complex at 50 uM after 30 mins by UV-vis spectrometry; assay type: physicochemical; conditions: 0.5 h; how it was run: as §1

Acetylcholinesterase, sequence (O42275 whole entry): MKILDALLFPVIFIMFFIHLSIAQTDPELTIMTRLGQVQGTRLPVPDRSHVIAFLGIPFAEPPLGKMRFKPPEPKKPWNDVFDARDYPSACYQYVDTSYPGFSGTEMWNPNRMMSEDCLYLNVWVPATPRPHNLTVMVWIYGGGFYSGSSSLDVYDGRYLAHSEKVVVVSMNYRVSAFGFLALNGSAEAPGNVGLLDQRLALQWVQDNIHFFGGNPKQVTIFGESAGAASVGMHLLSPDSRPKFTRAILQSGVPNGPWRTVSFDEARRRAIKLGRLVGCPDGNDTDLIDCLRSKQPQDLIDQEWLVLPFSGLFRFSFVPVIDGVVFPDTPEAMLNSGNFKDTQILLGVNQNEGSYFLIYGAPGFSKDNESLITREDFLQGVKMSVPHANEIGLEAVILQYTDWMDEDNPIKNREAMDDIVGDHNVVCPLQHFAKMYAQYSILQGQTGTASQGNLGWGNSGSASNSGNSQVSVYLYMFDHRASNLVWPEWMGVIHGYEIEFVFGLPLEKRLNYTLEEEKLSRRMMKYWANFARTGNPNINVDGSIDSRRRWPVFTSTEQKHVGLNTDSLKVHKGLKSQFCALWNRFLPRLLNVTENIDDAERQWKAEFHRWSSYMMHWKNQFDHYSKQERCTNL
Cholinesterase, sequence (P81908 whole entry): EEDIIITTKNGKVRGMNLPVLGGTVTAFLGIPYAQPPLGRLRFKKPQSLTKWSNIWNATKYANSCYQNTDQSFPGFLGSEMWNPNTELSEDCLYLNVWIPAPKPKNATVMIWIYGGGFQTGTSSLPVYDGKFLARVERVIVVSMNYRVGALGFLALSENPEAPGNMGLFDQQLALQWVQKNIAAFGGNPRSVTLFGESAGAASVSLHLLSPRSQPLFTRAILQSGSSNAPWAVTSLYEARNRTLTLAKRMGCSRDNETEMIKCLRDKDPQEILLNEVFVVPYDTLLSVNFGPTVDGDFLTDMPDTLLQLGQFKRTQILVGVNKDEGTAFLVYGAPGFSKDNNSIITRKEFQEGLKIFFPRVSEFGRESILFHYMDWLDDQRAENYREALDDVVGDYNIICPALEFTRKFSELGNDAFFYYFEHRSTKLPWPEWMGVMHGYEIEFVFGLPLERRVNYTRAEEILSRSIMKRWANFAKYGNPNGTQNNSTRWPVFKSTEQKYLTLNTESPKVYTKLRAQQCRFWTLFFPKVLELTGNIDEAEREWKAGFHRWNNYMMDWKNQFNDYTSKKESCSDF
Amyloid-beta precursor protein (Homo sapiens), sequence (P05067 whole entry): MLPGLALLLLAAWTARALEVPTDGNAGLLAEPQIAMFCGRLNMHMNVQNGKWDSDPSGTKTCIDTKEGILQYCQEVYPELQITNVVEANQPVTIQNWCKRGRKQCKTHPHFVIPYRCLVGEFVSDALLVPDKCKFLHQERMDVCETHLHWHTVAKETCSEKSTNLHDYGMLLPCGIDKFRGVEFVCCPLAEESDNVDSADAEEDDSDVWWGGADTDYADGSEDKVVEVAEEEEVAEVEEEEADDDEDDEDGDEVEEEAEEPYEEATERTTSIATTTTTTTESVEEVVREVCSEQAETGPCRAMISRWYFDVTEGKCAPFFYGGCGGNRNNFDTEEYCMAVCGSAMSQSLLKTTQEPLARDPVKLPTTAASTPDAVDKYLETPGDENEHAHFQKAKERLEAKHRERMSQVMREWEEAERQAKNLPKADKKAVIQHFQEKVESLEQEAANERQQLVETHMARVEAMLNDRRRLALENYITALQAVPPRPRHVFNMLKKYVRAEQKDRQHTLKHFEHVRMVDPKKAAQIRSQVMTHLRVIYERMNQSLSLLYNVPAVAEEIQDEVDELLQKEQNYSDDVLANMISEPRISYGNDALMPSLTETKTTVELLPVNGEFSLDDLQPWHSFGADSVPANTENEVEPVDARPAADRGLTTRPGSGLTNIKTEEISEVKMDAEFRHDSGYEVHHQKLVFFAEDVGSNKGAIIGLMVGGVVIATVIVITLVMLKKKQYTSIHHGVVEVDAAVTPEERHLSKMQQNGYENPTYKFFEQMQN

SMILES | IC50 (Acetylcholinesterase) | inhibition [1] | IC50 (Cholinesterase) | also measured
O=C(/C=C/c1cccc(Br)c1)SSC(=O)/C=C/c1cccc(Br)c1 | 0.54 µM | 68.7% | 38.7 µM | –
O=C(/C=C/c1ccc(O)cc1)SSC(=O)/C=C/c1ccc(O)cc1 | 0.21 µM | 66.4% | 24.5 µM | –
Fc1ccccc1/C=C/CSSC/C=C/c1ccccc1F | 48.7 µM | 33.5% | > 100 µM | –
Clc1ccc(/C=C/CSSC/C=C/c2ccc(Cl)cc2)cc1 | 37 µM | 48.2% | 94.2 µM | –
Clc1cc(Cl)cc(/C=C/CSSC/C=C/c2cc(Cl)cc(Cl)c2)c1 | 64.6 µM | 47.5% | > 100 µM | –
COc1ccc(/C=C/C(=O)SSC(=O)/C=C/c2ccc(OC)c(OC)c2)cc1OC | 0.056 µM | 74.2% | 13.6 µM | Activity [2]: 72%; Activity [3]: Active; viability at 48 h, 10 µM [4]: 95.4%; viability at 48 h, 1 µM [5]: 96.1%; viability at 48 h, 0.1 µM [6]: 98.9%; viability at 48 h, 100 µM [7]: 88.6%; viability at 48 h, 25 µM [8]: 95.7%; inhibition (INH) [9]: Active; viability at 48 h, 50 µM [10]: 92.8%; inhibition (INH) [11]: 80.9%; Activity (HEK293): Dose-dependent effect; Activity [12]: Active
Fc1cccc(/C=C/CSSC/C=C/c2cccc(F)c2)c1 | 53.2 µM | 44.2% | > 100 µM | –
Clc1cccc(/C=C/CSSC/C=C/c2cccc(Cl)c2)c1 | 44.2 µM | 52.4% | > 100 µM | –
COc1cc(/C=C/CSSC/C=C/c2ccc(O)c(OC)c2)ccc1O | 1.45 µM | 66.9% | 57.9 µM | –
Brc1cccc(/C=C/CSSC/C=C/c2cccc(Br)c2)c1 | 23.7 µM | 39.4% | 75.4 µM | –
O=C(/C=C/c1ccc(Cl)cc1)SSC(=O)/C=C/c1ccc(Cl)cc1 | 0.51 µM | 65.6% | 35.6 µM | –
Fc1cccc(F)c1/C=C/CSSC/C=C/c1c(F)cccc1F | 42.3 µM | 39.5% | > 100 µM | –
COc1ccc(/C=C/CSSC/C=C/c2ccc(OC)cc2)cc1 | 8.29 µM | 58.5% | 59.5 µM | –
Brc1ccc(/C=C/CSSC/C=C/c2ccc(Br)cc2)cc1 | 20.9 µM | 37.5% | 72.5 µM | –
COc1ccc(/C=C/C(=O)SSC(=O)/C=C/c2ccc(OC)cc2OC)c(OC)c1 | 0.142 µM | 69% | 14.9 µM | –
COc1ccc(/C=C/CSSC/C=C/c2ccc(OC)c(OC)c2)cc1OC | 1.1 µM | 61.2% | 55.2 µM | –
COc1ccc(/C=C/C(=O)SSC(=O)/C=C/c2ccc(OC)cc2)cc1 | 0.22 µM | 63.5% | 16 µM | –
O=C(O)CN(CCN(CC(=O)O)CC(=O)O)CC(=O)O [EDETIC ACID] | – | – | – | Activity [2]: > 80%
O=C(/C=C/c1ccc(F)cc1)SSC(=O)/C=C/c1ccc(F)cc1 | 0.45 µM | 62.4% | 32.4 µM | –
COc1cc(/C=C/C(=O)SSC(=O)/C=C/c2ccc(O)c(OC)c2)ccc1O | 0.121 µM | 71.4% | 12.9 µM | Activity [2]: 62%; Activity [3]: Active; viability at 48 h, 10 µM [4]: 94.4%; viability at 48 h, 1 µM [5]: 96.5%; viability at 48 h, 0.1 µM [6]: 97.3%; viability at 48 h, 100 µM [7]: 80.9%; viability at 48 h, 25 µM [8]: 92.3%; inhibition (INH) [9]: Active; viability at 48 h, 50 µM [10]: 90.1%; inhibition (INH) [11]: 78.5%; Activity (HEK293): Dose-dependent effect; Activity [12]: Active
O=C(/C=C/c1ccc(Br)cc1)SSC(=O)/C=C/c1ccc(Br)cc1 | 0.34 µM | 52.2% | 37.2 µM | –
COc1cc(/C=C/C(=O)CC(=O)/C=C/c2ccc(O)c(OC)c2)ccc1O [CURCUMIN] | – | – | – | inhibition (INH) [11]: 65.9%
Oc1ccc(/C=C/CSSC/C=C/c2ccc(O)cc2)cc1 | 12.3 µM | 53% | 63 µM | –
